# Measurements from ChEMBL document CHEMBL4364238, “Discovery of BNC375, a Potent, Selective, and Orally Available Type I Positive Allosteric Modulator of α7 nAChRs” (ACS Med Chem Lett, 2019).
# Active and inactive are the calls of the source. The rule behind the calls is not given here.
# Columns and labels:
# Mus musculus [1] = test: Reversal of scopolamine-induced memory impairment in mouse assessed as increase in spontaneous alteration at 3 mg/kg, po administered with compond and scopolamine at 60 mins and 30 mins respectively prior to test by T-maze test; assay type: functional; details: read-out: INH
# Procedure, shortened: (§1)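 Mouse T-maze continuous alternation task with scopolamine-induced impairment of spontaneous alternation; compound given orally in saline-based vehicle with 25% Cremophor ELP over 0.003–10.0 mg/kg; group means compared by one-way ANOVA then Fisher's PLSD, p < 0.05 significant.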
# Mus musculus [2] = test: Reversal of scopolamine-induced memory impairment in mouse assessed as percentage of increase in spontaneous alteration at 10 mg/kg, po administered with compond and scopolamine at 60 mins snd 30 mins respectively prior to test by T-maze test; assay type: functional; details: read-out: INH; procedure, shortened: as §1
# [3] = molecular target: Neuronal acetylcholine receptor subunit alpha-7 (Rattus norvegicus) (UniProt Q05941); test: Positive allosteric modulator activity at rat alpha7 nAChR expressed in GH4C1 cells assessed as potentiation of acetylcholine response at 3 uM at -70 mV holding potential preincubated for 30 secs followed by co-application with acetylcholine by automated patch clamp assay; assay type: cell-based
# Neuronal acetylcholine receptor subunit alpha-7 (Rattus norvegicus), sequence (Q05941 whole entry): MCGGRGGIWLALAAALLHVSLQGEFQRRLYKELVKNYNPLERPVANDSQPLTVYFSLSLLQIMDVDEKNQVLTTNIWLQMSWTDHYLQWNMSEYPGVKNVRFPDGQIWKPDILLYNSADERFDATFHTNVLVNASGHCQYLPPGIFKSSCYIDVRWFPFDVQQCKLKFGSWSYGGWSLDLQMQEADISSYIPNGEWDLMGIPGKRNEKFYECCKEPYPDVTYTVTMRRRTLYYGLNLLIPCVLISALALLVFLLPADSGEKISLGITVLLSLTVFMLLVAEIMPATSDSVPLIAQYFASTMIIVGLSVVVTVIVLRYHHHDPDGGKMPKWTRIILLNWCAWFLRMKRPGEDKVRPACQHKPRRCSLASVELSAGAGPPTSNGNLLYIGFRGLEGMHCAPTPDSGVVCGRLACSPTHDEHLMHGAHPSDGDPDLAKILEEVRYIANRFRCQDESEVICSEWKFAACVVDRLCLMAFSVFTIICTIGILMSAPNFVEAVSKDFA
# Procedure, shortened: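 Automated planar patch clamp on stable GH4C1 (rat) cell lines expressing rat α7 nAChR; test compound at 3 μM with an EC₂₀ acetylcholine challenge; percent change in peak current versus acetylcholine alone taken as P₃.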
# Mus musculus [4] = test: Reversal of scopolamine-induced memory impairment in mouse assessed as increase in spontaneous alteration at 1 mg/kg, po administered with compond and scopolamine at 60 mins and 30 mins respectively prior to test by T-maze test; assay type: functional; details: read-out: INH; procedure, shortened: as §1
# [5] = Lipophilicity, log D of the compound at pH 7.4; assay type: physicochemical; details: buffer
# [6] = molecular target: Neuronal acetylcholine receptor subunit alpha-7 (Rattus norvegicus) (UniProt Q05941); test: Positive allosteric modulatory activity at rat alpha7 nAChR expressed in GH4C1 cells assessed as AUC of potentiation of acetylcholine response at 3 uM at -70 mV holding potential preincubated for 30 secs followed by co-application with acetylcholine by manual patch clamp assay relative to potentiation of current response; assay type: cell-based
# Procedure, shortened: (§2)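 Conventional manual patch-clamp with a fast-application system on stable GH4C1 cells expressing rat α7 nAChR; currents evoked by acetylcholine with and without test compound; peak-current change relative to acetylcholine alone gives potentiation (P₃ at 3 μM; concentration–response for EC₅₀ and Pmax).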
# Mus musculus [7] = test: Reversal of scopolamine-induced memory impairment in mouse assessed as increase in spontaneous alteration at 3 to 30 mg/kg, ip administered with compond and scopolamine at 60 mins snd 30 mins respectively prior to test by T-maze test; assay type: functional, organism-based
# Procedure, shortened: (§3)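 Mouse T-maze continuous alternation task; reversal of scopolamine-induced loss of spontaneous alternation after ip or oral doses of 3 and 30 mg/kg; significant doses reported.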
# [8] = Solubility of the compound at pH 6.5; assay type: physicochemical; details: buffer
# Mus musculus [9] = test: Reversal of scopolamine-induced memory impairment in mouse assessed as spontaneous alteration at 3 to 30 mg/kg, po administered with compond and scopolamine at 60 mins and 30 mins respectively prior to test by T-maze test; assay type: functional, organism-based; procedure, shortened: as §3
# [10] = molecular target: Neuronal acetylcholine receptor subunit alpha-7 (Rattus norvegicus) (UniProt Q05941); test: Positive allosteric modulatory activity at rat alpha7 nAChR expressed in GH4C1 cells assessed as potentiation of acetylcholine response at 3 uM at -70 mV holding potential preincubated for 30 secs followed by co-application with acetylcholine by manual patch clamp assay; assay type: cell-based; procedure, shortened: as §2
smiles,measurement,setting,value
CC1(C)[C@H](CNc2ccc(F)cc2C(F)(F)F)[C@H]1c1ccc(S(N)(=O)=O)cc1,percent reversal of scopolamine-induced memory impairment at 3 mg/kg,Mus musculus [1],38%
same,percent increase in spontaneous alternation at 10 mg/kg,Mus musculus [2],-9%
same,Activity,[3],410%
same,percent reversal of scopolamine-induced memory impairment (increase in spontaneous alternation) at 1 mg/kg,Mus musculus [4],-18%
CC1(C)[C@H](CNc2ccc(F)cc2OC(F)F)[C@H]1c1ccc(S(N)(=O)=O)cc1,percent reversal of scopolamine-induced memory impairment at 3 mg/kg,Mus musculus [1],8%
same,percent increase in spontaneous alternation at 10 mg/kg,Mus musculus [2],41%
same,Activity,[3],170%
same,percent reversal of scopolamine-induced memory impairment (increase in spontaneous alternation) at 1 mg/kg,Mus musculus [4],28%
CCOc1ccc(Cl)cc1NC(=O)C1C(c2ccc(S(N)(=O)=O)cc2)C1(C1CCCCC1)C1CCCCC1 (stereo not given),Activity,[3],Active
Cc1cc(F)ccc1NC[C@@H]1[C@@H](c2ccc(S(N)(=O)=O)cc2)C1(C)C,Activity,[3],470%
Cc1cc(F)c(Cl)cc1NCC1C(c2ccc(S(N)(=O)=O)cc2)C1(C)C (racemic),Activity,[3],9230%
COc1ncccc1NCC1C(c2ccc(S(N)(=O)=O)cc2)C1(C)C (racemic),Activity,[3],2420%
CC(C)(C)c1cc(NCC2C(c3ccc(S(N)(=O)=O)cc3)C2(C)C)no1 (racemic),Activity,[3],< 100%
COc1ccc(Cl)cc1NCC1C(c2ccc(S(=O)(=O)NN)cc2)C1(C)C (racemic),Activity,[3],130%
Cc1ccc(F)cc1NC[C@H]1[C@H](c2ccc(S(N)(=O)=O)cc2)C1(C)C,Activity,[3],17400%
CC1(C)C(CNC2CCCCC2)C1c1ccc(S(N)(=O)=O)cc1 (racemic),Activity,[3],< 100%
Cc1ccc(Cl)cc1NCC1C(c2ccc(S(N)(=O)=O)cc2)C1(C)C (racemic),Activity,[3],12300%
Cc1cc(F)ccc1NC[C@H]1[C@H](c2ccc(S(N)(=O)=O)cc2)C1(C)C,Activity,[3],17600%
Cc1cc(F)ccc1NCC1C(c2ccc(S(N)(=O)=O)cc2)C1(C)C (racemic),Activity,[3],8660%
CC1(C)C(CNc2cncc(F)c2)C1c1ccc(S(N)(=O)=O)cc1 (racemic),Activity,[3],3000%
Cc1ncccc1NCC1C(c2ccc(S(N)(=O)=O)cc2)C1(C)C (racemic),Activity,[3],130%
CC1(C)C(CNc2cccc(N3CCOCC3)c2)C1c1ccc(S(N)(=O)=O)cc1 (racemic),Activity,[3],460%
CC1(C)C(CNc2ccc(F)cc2OC(F)F)C1c1ccc(S(N)(=O)=O)cc1 (racemic),Activity,[3],3360%
COc1ccc(C(F)(F)F)cc1NCC1C(c2ccc(S(N)(=O)=O)cc2)C1(C)C (racemic),Activity,[3],8170%
COc1ccc(Cl)cc1NC(=O)C1C(c2ccc(S(N)(=O)=O)cc2)C12CCCC2 (racemic),logD,[5],4.2
same,Ratio,[6],5.6
same,inhibition,Mus musculus [7],Active
same,solubility,[8],1.6 to 3.1 µg/mL
same,Activity,[3],710%
same,inhibition,Mus musculus [9],inactive
same,Activity,[10],360%
COc1ccc(Cl)cc1NC(=O)c1cccc(-c2ccc(S(N)(=O)=O)cc2)c1,Activity,[3],410%
same,inhibition,Mus musculus [9],inactive
CC1(C)C(CNc2cc(F)ccc2OC(F)(F)F)C1c1ccc(S(N)(=O)=O)cc1 (racemic),Activity,[3],2440%
CC1(C)[C@@H](CNc2ccc(F)cc2OC(F)F)[C@@H]1c1ccc(S(N)(=O)=O)cc1,percent reversal of scopolamine-induced memory impairment at 3 mg/kg,Mus musculus [1],16%
same,percent increase in spontaneous alternation at 10 mg/kg,Mus musculus [2],51%
same,Activity,[3],8170%
same,percent reversal of scopolamine-induced memory impairment (increase in spontaneous alternation) at 1 mg/kg,Mus musculus [4],46%
CC1(C)C(CNc2ccccc2)C1c1ccc(S(N)(=O)=O)cc1 (racemic),Activity,[3],2570 to 9890%
Cc1ccc(F)cc1NC[C@@H]1[C@@H](c2ccc(S(N)(=O)=O)cc2)C1(C)C,percent reversal of scopolamine-induced memory impairment at 3 mg/kg,Mus musculus [1],0%
same,percent increase in spontaneous alternation at 10 mg/kg,Mus musculus [2],10%
same,Activity,[3],460%
same,percent reversal of scopolamine-induced memory impairment (increase in spontaneous alternation) at 1 mg/kg,Mus musculus [4],-9%
CC1(C)[C@@H](CNc2ccc(F)cc2C(F)(F)F)[C@@H]1c1ccc(S(N)(=O)=O)cc1,percent reversal of scopolamine-induced memory impairment at 3 mg/kg,Mus musculus [1],39%
same,percent increase in spontaneous alternation at 10 mg/kg,Mus musculus [2],79%
same,Activity,[3],2860%
same,percent reversal of scopolamine-induced memory impairment (increase in spontaneous alternation) at 1 mg/kg,Mus musculus [4],40%
COc1ccc(Cl)cc1NCC1C(c2ccc(S(=O)(=O)NO)cc2)C1(C)C (racemic),Activity,[3],720%
CC1(C)C(CNc2ccc(N3CCOCC3)cc2)C1c1ccc(S(N)(=O)=O)cc1 (racemic),Activity,[3],< 100%
Cc1cc(F)c(F)cc1NC[C@H]1[C@H](c2ccc(S(N)(=O)=O)cc2)C1(C)C,percent reversal of scopolamine-induced memory impairment at 3 mg/kg,Mus musculus [1],-15%
same,percent increase in spontaneous alternation at 10 mg/kg,Mus musculus [2],-5%
same,Activity,[3],8930%
same,percent reversal of scopolamine-induced memory impairment (increase in spontaneous alternation) at 1 mg/kg,Mus musculus [4],-13%
Cc1cc(F)c(F)cc1NC[C@@H]1[C@@H](c2ccc(S(N)(=O)=O)cc2)C1(C)C,percent reversal of scopolamine-induced memory impairment at 3 mg/kg,Mus musculus [1],31%
same,percent increase in spontaneous alternation at 10 mg/kg,Mus musculus [2],15%
same,Activity,[3],420%
same,percent reversal of scopolamine-induced memory impairment (increase in spontaneous alternation) at 1 mg/kg,Mus musculus [4],8%
COc1ccc(S(N)(=O)=O)cc1NCC1C(c2ccc(S(N)(=O)=O)cc2)C1(C)C (racemic),Activity,[3],< 100%
CCOc1ccc(Cl)cc1NC(=O)C1C(c2ccc(S(N)(=O)=O)cc2)C1(CC)CC (stereo not given),Activity,[3],Active
COc1ccc(Cl)cc1NC(=O)C1C(c2ccc(S(N)(=O)=O)cc2)C1(C)C (racemic),logD,[5],3.7
same,Ratio,[6],5.6
same,inhibition,Mus musculus [7],Active
same,solubility,[8],3.1 to 6.3 µg/mL
same,Activity,[3],660%
same,Activity,[10],420%
